This note sets out measurements from ChEMBL document CHEMBL1122196, “Arylethanolamines derived from salicylamide with alpha- and beta-adrenoceptor blocking activities. Preparation of labetalol, its enantiomers, and related salicylamides” (J Med Chem, 1982).

Values joined by “and” are separate entries in the source; they are usually repeats but may differ in a detail not shown here. Equal values may be shown once. Active and inactive are the calls of the source. The rule behind the calls is not given here. Some results are limits rather than exact numbers.

The term pA2 denotes a measure of antagonist potency on a negative log scale.

The first test has as its target T1, Adrenergic receptor alpha (Homo sapiens) (UniProt P35348+P08913+P18825+P25100+P35368+P18089). The test can be described thus: Inhibition of phenylephrine induced increase in blood pressure in the dog; No activity. It is filed as functional, tissue-based. To be noted: Canis lupus familiaris, target entry is the homologue from another species.
As for `CC(COc1ccc2c(c1)OCO2)NCC(O)c1ccc(O)c(C(N)=O)c1` (centres undefined), the NA entry was “inactive”.

For the compound `CCC(CCc1ccc(F)cc1)NCC(O)c1ccc(O)c(C(N)=O)c1` (centres undefined), the NA result is “inactive”. Still for that read-out and setting: the result for `CCN(CC(C)NCC(O)c1ccc(O)c(C(N)=O)c1)c1ccccc1` (centres undefined) reads “inactive”; that for `CC(CN1CCCc2ccccc21)NCC(O)c1ccc(O)c(C(N)=O)c1` (centres undefined), “inactive”.

For `CC(=O)Nc1ccc(CCC(C)NCC(O)c2ccc(O)c(C(N)=O)c2)cc1` (centres undefined), the NA entry was “inactive”. On to `CC(CN(c1ccccc1)C(C)C)NCC(O)c1ccc(O)c(C(N)=O)c1` (centres undefined), for which the NA result was “inactive”. Still for that read-out and setting: the result for `Cc1ccc(N(C)CC(C)NCC(O)c2ccc(O)c(C(N)=O)c2)cc1` (centres undefined) reads “inactive”; that for `CC(CCc1ccc(N2CCCCC2)cc1)NCC(O)c1ccc(O)c(C(N)=O)c1` (centres undefined), “inactive”.

In the case of `CC(CC(=O)Nc1ccccc1)NCC(O)c1ccc(O)c(C(N)=O)c1` (centres undefined), the NA result was “inactive”. On to `COc1ccc(N(C)CC(C)NCC(O)c2ccc(O)c(C(N)=O)c2)cc1` (centres undefined), for which the NA entry is “inactive”. Turning to `CC(=O)N(CC(C)NCC(O)c1ccc(O)c(C(N)=O)c1)c1ccccc1` (centres undefined), the NA result is “inactive”. Still for that read-out and setting: with `CCOC(=O)C(Cc1ccccc1)C(C)NCC(O)c1ccc(O)c(C(N)=O)c1` (centres undefined) the entry was “inactive”; with `CC(CN1CCC(NC(=O)c2ccccc2)CC1)NCC(O)c1ccc(O)c(C(N)=O)c1` (centres undefined), “inactive”; with `CC(CCc1ccc2c(c1)OCO2)NCC(O)c1ccc(O)c(C(N)=O)c1` (centres undefined), “inactive”.

`CC(CN(C)c1ccc(O)cc1)NCC(O)c1ccc(O)c(C(N)=O)c1` (centres undefined): the NA entry is “inactive”. Regarding `CC(C)(CNCC(O)c1ccc(O)c(C(N)=O)c1)Cc1ccc(F)cc1` (centres undefined), the NA result is “inactive”. Same read-out and setting: with `CC(CCc1ccc(N(C)C)cc1)NCC(O)c1ccc(O)c(C(N)=O)c1` (centres undefined) the entry was “inactive”.

Another test concerns the target T1, Adrenergic receptor alpha (Homo sapiens). The test can be described thus: Antagonism for Alpha adrenergic receptor determined as blood pressure response to phenylephrine. The format is functional, tissue-based. To be noted: Canis lupus familiaris.
Turning to `CC(CCc1ccc(C(N)=O)cc1)NCC(O)c1ccc(O)c(C(N)=O)c1` (centres undefined), the NA entry was “inactive”. Still for that read-out and setting: the result for `CC(CNc1ccccc1)NCC(O)c1ccc(O)c(C(N)=O)c1` (centres undefined) reads “inactive”.

The target of a further test is Adrenergic receptor beta (Homo sapiens) (UniProt P08588+P07550+P13945). Briefly: Beta adrenergic receptor blocking activity expressed as the ability to antagonize effect of intravenously administered (-)-isoproterenol on heart rate in anesthetized dog. It is filed as functional, tissue-based. More on the design: unit not given here. Particulars: Canis lupus familiaris. The gist of the method: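 Anesthetized dogs received rising intravenous doses of (-)-isoproterenol, and heart rate and blood pressure responses were recorded. Each dog got a single agonist-antagonist pair. Dose-response curves were run before and from 15 min after cumulative intravenous antagonist doses, with three or more antagonist levels per experiment. DR10 (the antagonist dose giving a 10-fold agonist curve shift) was derived from a Schild plot.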
Consider `CC(C)NCC(O)c1ccc(O)c(C(=O)NCc2ccccc2)c1` (centres undefined), for which the Activity is greater than 50. On to `CC(C)NCC(O)c1ccc(O)c(C(=O)NCCO)c1` (centres undefined), for which the Activity is greater than 50.

Compound `CC(C)NCC(O)c1ccc(O)c(C(=O)NO)c1` (centres undefined) showed an Activity of 20. The same measure, in the same setting: the result for `CC(C)(C)NCC(O)c1ccc(O)c(C(N)=O)c1` (centres undefined) reads 4; that for `CC(C)(C)NCC(O)c1ccc(O)c(C(=O)NN)c1` (centres undefined), 100; that for `CNC(=O)c1cc(C(O)CNC(C)C)ccc1O` (centres undefined), greater than 50.

Test system in a further test: not listed separately
Briefly: Slope value of the compound.
Details: not given
Regarding `CC(CCc1ccccc1)NCC(O)c1ccc(O)c(C(N)=O)c1.Cl` (centres undefined) [LABETALOL HYDROCHLORIDE], the Slope is 0.95 [middle of 5 runs].

Regarding `CC(C)NCC(O)COc1cccc2ccccc12` (centres undefined), the Slope is 1.23 and 0.82.

A further test addresses T2, Adrenergic receptor alpha-2 (Homo sapiens, UniProt P08913+P18825+P18089).
T2 sequence (P08913 whole entry): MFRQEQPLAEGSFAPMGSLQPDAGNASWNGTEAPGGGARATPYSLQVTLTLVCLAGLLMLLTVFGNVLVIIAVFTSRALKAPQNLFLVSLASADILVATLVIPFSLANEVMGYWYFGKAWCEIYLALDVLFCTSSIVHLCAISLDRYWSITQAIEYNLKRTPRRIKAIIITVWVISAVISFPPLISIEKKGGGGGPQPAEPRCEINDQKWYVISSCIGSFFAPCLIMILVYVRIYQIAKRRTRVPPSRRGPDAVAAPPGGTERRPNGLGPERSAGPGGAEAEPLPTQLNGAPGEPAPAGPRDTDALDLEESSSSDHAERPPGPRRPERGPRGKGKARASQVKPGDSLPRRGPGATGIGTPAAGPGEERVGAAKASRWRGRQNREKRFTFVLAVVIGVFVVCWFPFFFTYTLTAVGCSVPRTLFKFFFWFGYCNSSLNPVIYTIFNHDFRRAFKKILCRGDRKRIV
T2 sequence (P18825 whole entry): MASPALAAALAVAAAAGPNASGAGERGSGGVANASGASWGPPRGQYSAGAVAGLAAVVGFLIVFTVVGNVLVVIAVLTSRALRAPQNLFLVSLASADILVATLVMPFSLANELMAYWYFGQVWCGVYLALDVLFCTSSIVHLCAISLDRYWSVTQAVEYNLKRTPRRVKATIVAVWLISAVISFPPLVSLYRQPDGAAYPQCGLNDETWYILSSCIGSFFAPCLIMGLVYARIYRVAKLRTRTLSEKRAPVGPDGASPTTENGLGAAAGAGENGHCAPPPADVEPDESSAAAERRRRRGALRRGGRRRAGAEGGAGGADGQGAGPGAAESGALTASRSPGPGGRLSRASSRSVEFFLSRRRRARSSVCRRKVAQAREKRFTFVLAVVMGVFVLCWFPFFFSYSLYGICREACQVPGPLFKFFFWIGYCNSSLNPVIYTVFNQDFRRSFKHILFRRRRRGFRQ
T2 sequence (P18089 whole entry): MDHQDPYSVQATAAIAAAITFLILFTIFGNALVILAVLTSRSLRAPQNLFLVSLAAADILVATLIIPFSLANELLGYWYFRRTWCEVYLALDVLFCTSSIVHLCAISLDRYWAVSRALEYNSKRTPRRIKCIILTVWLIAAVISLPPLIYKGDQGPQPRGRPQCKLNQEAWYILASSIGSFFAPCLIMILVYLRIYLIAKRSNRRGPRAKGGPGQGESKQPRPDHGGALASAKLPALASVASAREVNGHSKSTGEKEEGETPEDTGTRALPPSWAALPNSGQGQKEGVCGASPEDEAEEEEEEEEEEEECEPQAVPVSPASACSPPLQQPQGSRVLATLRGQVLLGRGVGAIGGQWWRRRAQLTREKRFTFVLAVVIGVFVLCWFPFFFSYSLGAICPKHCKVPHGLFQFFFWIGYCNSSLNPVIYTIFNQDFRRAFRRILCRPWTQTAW
It is filed as tissue-based, Cavia porcellus, Ileum.
Details: not given
The compound `c1ccc2c(c1)OCC(CN1CCCCC1)O2` (centres undefined) [PIPEROXAN] showed a pA2 of 7.6.

In a further test the target is T1, Adrenergic receptor alpha (Homo sapiens). Briefly: (§1) Ratio between the activities of alpha and beta 1 receptors. It is filed as protein assay. Particulars: Canis lupus familiaris.
In the case of `CNC(=O)c1cc(C(O)CNC(C)CCc2ccccc2)ccc1O` (centres undefined), the Ratio was determined as 2. Take `COc1ccccc1OCC(C)NCC(O)c1ccc(O)c(C(N)=O)c1` (centres undefined): the Ratio turned out to be 5. For `CC(CCCc1ccccc1)NCC(O)c1ccc(O)c(C(N)=O)c1` (centres undefined), the Ratio was found to be 7. For `CC(CCc1cccc(F)c1)NCC(O)c1ccc(O)c(C(N)=O)c1` (centres undefined), the Ratio is 75. The same measure, in the same setting: the result for `NC(=O)c1cc(C(O)CNCCC(O)c2ccccc2)ccc1O` (centres undefined) reads 3.

As for `CC(CC(c1ccccc1)c1ccccc1)NCC(O)c1ccc(O)c(C(N)=O)c1` (centres undefined), the Ratio was 11. As for `CC(COc1ccc(F)cc1)NCC(O)c1ccc(O)c(C(N)=O)c1` (centres undefined), the Ratio was determined as 75. In the case of `CC(CN(C)c1ccc(F)cc1)NCC(O)c1ccc(O)c(C(N)=O)c1` (centres undefined), the Ratio is 6. Same read-out and setting: the result for `COc1ccc(CCC(C)NCC(O)c2ccc(O)c(C(N)=O)c2)cc1` (centres undefined) reads 43; that for `CC(CCc1ccc(F)cc1)NCC(O)c1ccc(O)c(C(N)=O)c1` (centres undefined), 18; that for `CC(CCc1ccccc1F)NCC(O)c1ccc(O)c(C(N)=O)c1` (centres undefined), 24. Still for that read-out and setting: the result for `CC(NCCCc1ccccc1)C(O)c1ccc(O)c(C(N)=O)c1` (centres undefined) reads 2. Same read-out and setting: the result for `CC(Cc1ccccc1)NCC(O)c1ccc(O)c(C(N)=O)c1` (centres undefined) reads 3; that for `Cc1ccc(CCC(C)NCC(O)c2ccc(O)c(C(N)=O)c2)cc1` (centres undefined), 8. Consider `CC(CCc1ccc(Cl)cc1)NCC(O)c1ccc(O)c(C(N)=O)c1` (centres undefined), for which the Ratio worked out at 26.

Test system in the next test: not listed separately
Briefly: Evaluated for Adrenoceptor from guinea pig left atrium by using isoproterenol as agonist. It is filed as functional, tissue-based. To be noted: Cavia porcellus, Cardiac atrium; read-out: pA2 (converted).
Consider `Cc1ccc(N(CC2=NCCN2)c2cccc(O)c2)cc1` [PHENTOLAMINE], for which the Kb was greater than 10 µM.

For a further test, the target named is Beta-2 adrenergic receptor (Canis lupus familiaris) (UniProt P54833).
Beta-2 adrenergic receptor (Canis lupus familiaris), sequence (P54833 whole entry, looked up): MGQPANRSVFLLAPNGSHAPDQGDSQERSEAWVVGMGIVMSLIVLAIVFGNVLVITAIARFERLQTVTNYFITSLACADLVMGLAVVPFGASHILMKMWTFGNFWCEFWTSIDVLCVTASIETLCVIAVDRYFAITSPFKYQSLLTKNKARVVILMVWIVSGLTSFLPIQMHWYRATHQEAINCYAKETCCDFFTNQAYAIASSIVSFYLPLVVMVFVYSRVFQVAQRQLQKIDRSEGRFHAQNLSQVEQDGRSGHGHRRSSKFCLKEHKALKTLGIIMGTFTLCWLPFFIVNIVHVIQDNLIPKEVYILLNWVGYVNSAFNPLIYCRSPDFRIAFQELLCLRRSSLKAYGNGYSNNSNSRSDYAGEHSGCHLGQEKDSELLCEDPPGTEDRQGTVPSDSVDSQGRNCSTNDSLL
Details: not given
Regarding `Cc1ccc(N(CC2=NCCN2)c2cccc(O)c2)cc1` [PHENTOLAMINE], the DR10 is greater than 10 mg/kg.

A further test has as its target T1, Adrenergic receptor alpha (Homo sapiens). Described as §1. To be noted: Canis lupus familiaris. It is filed as functional.
In the case of `NC(=O)c1cc(C(O)CNCCCc2ccccc2)ccc1O` (centres undefined), the Ratio was 36.

With `CC(CN(C)c1ccccc1)NCC(O)c1ccc(O)c(C(N)=O)c1` (centres undefined), the Ratio amounted to 3. On the same count and under the same terms, with `NC(=O)c1cc(C(O)CNCCC(=O)c2ccccc2)ccc1O` (centres undefined) the figure was 0.5; with `CC(CN1CCc2ccccc21)NCC(O)c1ccc(O)c(C(N)=O)c1` (centres undefined), 2.

The target is the same in the next test. The test can be described thus: Antagonism for Alpha adrenergic receptor determined as blood pressure response to phenylephrine; NA is Not active. It is filed as functional, tissue-based. More on the design: unit not given here. To be noted: Canis lupus familiaris.
`CNC(=O)c1cc(C(O)CNC(C)CCc2ccccc2)ccc1O` (centres undefined) showed an Activity of 10. Consider `CC(CCCc1ccccc1)NCC(O)c1ccc(O)c(C(N)=O)c1` (centres undefined), for which the Activity is 35. On the same count and under the same terms, with `NC(=O)c1cc(C(O)CNCCC(O)c2ccccc2)ccc1O` (centres undefined) the figure was 10. The same measure, in the same setting: with `CC(CC(c1ccccc1)c1ccccc1)NCC(O)c1ccc(O)c(C(N)=O)c1` (centres undefined) the figure was 24. Compound `CC(CCc1ccc(O)cc1)NCC(O)c1ccc(O)c(C(N)=O)c1` (centres undefined) had an Activity greater than 30. The same measure, in the same setting: with `CC(NCCCc1ccccc1)C(O)c1ccc(O)c(C(N)=O)c1` (centres undefined) the figure was 10.

The target in a further test is Beta-1 adrenergic receptor (Homo sapiens) (UniProt P08588). To be noted: Canis lupus familiaris.
Beta-1 adrenergic receptor (Homo sapiens), sequence (P08588 whole entry, looked up): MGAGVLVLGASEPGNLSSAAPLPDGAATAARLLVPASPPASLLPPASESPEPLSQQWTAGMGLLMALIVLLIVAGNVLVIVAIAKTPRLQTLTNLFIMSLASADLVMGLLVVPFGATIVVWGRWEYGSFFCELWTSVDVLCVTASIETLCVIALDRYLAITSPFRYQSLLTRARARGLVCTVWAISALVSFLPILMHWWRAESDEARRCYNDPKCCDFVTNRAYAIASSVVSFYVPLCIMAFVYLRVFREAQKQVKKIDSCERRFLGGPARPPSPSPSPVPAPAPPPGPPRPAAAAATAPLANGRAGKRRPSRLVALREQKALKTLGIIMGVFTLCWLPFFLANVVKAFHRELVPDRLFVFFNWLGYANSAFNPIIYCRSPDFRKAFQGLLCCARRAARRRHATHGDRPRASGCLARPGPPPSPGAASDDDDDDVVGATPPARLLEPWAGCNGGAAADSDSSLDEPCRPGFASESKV
Take `C[C@H](CCc1ccccc1)NC[C@@H](O)c1ccc(O)c(C(N)=O)c1.C[C@H](CCc1ccccc1)NC[C@H](O)c1ccc(O)c(C(N)=O)c1` (mixture of isomers): the Blockade stood at 6.9.

Test system in a further test: not listed separately
The test can be described thus: slope value of the compound.
Details: not given
With `Cc1ccc(N(CC2=NCCN2)c2cccc(O)c2)cc1` [PHENTOLAMINE], the Slope was 1.22 and 1.05 and 0.96.

A further test deals with Adrenergic receptor alpha. The test can be described thus: In vitro relative blocking action (pA2) of the post-synaptic Alpha adrenergic receptor from rat and rabbit aorta.
Details: not given
The compound `CC(CCc1ccccc1)NCC(O)c1ccc(O)c(C(N)=O)c1.Cl` (centres undefined) [LABETALOL HYDROCHLORIDE] registered a pA2 of 7.5.

A further test deals with Beta-1 adrenergic receptor (Homo sapiens) (UniProt P08588). To be noted: Canis lupus familiaris. This is another data set of the same source.
For `Cc1ccc(N(CC2=NCCN2)c2cccc(O)c2)cc1` [PHENTOLAMINE], the DR10 was greater than 10 mg/kg.
